By EC50 is commonly meant the midpoint of the concentration-response curve. What is called CC50 is the concentration giving 50% cytotoxicity. In general, Ki refers to a measure of affinity in units of concentration, obtained from inhibition or displacement.

Active and inactive are the calls of the source. No cut-off for these calls is given here.

Data set [1] concerns Human immunodeficiency virus. Description: Antiviral activity against HIV after 2 days by luminometric method. Type of data set: functional, organism-based. The conditions noted are these: Human immunodeficiency virus 1, 48 h.
Data set [2] relates to Hepatitis C virus. As to the kind of experiment: Antiviral activity against Hepatitis C virus after 2 days by luminometric method. Type of data set: functional, organism-based, Hepacivirus hominis. The following applies: 48 h.
For data set [3], the system named is Dengue virus. Description: Antiviral activity against DENV after 2 days by luminometric method. Type of data set: functional, organism-based. The conditions noted are these: 48 h.
For data set [4], the system named is West Nile virus. Description: Antiviral activity against West Nile virus after 2 days by luminometric method. Type of data set: functional, organism-based. The following applies: 48 h.
Data set [5] can be described thus: Selectivity index, ratio of CC50 for human Lunet cells to EC50 for HIV. Type of data set: toxicity. The conditions noted are these: read-out: Ratio CC50/EC50.
Data set [6] in a line: Selectivity index, ratio of CC50 for human Lunet cells to EC50 for Hepatitis C virus. Type of data set: toxicity. The following applies: read-out: Ratio CC50/EC50.
Data set [7] can be described thus: Selectivity index, ratio of CC50 for human Lunet cells to EC50 for DENV. Type of data set: toxicity. The conditions noted are these: read-out: Ratio CC50/EC50.
Data set [8] is described as follows: Selectivity index, ratio of CC50 for human Lunet cells to EC50 for West Nile virus. Type of data set: toxicity. The conditions noted are these: read-out: Ratio CC50/EC50.
Data set [9] concerns Influenza A virus. Description: Antiviral activity against Influenza A virus (A/Puerto Rico/8/34(H1N1)) infected in MDCK cells assessed as protection against virus-induced reduction in cell viability after 3 to 6 days by MTS assay. Type of data set: functional, organism-based. The conditions noted are these: A/Puerto Rico/8/1934(H1N1). In short, it runs like this: (§1)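 MDCK cells seeded at 9000/well and infected one day later (semiconfluent) with 100 CCID50 virus. Medium was FCS-free Ultra MDCK with 2 μg/mL TPCK-trypsin. Serial five-fold compound dilutions (top 100 μM) were added with the virus, followed by 3–6 days at 35 °C. MTS read-out gave % protection versus virus and mock controls. EC50 was interpolated from semi-log curves; mean of two or three experiments.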

For data set [10], the system named is Influenza B virus. Description: Antiviral activity against Influenza B virus B/Ned/537/05 infected in MDCK cells assessed as protection against virus-induced reduction in cell viability after 3 to 6 days by MTS assay. Type of data set: functional, organism-based. The conditions noted are these: B/Ned/537/05, MDCK. In a few lines: as §1
In general terms: Tetrazolium assays rely on reduction of a dye to a coloured formazan, in cell work by metabolically active cells.

Data set [11] can be described thus: Cytotoxicity against MDCK cells assessed as alterations in normal cell morphology measured after 3 to 6 days by microscopic analysis. Type of data set: cell-based, Canis lupus familiaris. The following applies: dog. In short, it runs like this: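 Uninfected MDCK cultures in FCS-free Ultra MDCK medium with trypsin received five-fold compound dilutions (up to […]) for 3–6 days at 35 °C. Microscopy scored morphology, and MCC was taken as the lowest concentration causing minimal rounding, shrinking or lysis.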

The test system of data set [12] is MDCK. As to the kind of experiment: Cytotoxicity against MDCK cells assessed as reduction in cell viability measured after 3 to 6 days by MTS assay. Type of data set: cell-based, Canis lupus familiaris. The conditions noted are these: dog. In short, it runs like this: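 Mock-infected MDCK plates were run in parallel (FCS-free Ultra MDCK medium with TPCK-trypsin) with serial five-fold dilutions up to […], 35 °C for 3–6 days. CC50 was interpolated from semi-log dose-response curves; mean of two or three experiments.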

The test system of data set [13] is Respiratory syncytial virus. Description: Antiviral activity against Respiratory syncytial virus Long infected in human HeLa cells assessed as inhibition of virus-induced cytopathic effect after 3 to 6 days by MTS based microscopy. Type of data set: functional, organism-based. (In general: Cytopathic effects are the visible damage that an infection or toxin causes in cultured cells.)

The nature of data set [14]: Cytotoxicity against human HeLa cells assessed as alterations in normal cell morphology measured after 3 to 6 days by microscopic analysis. Type of data set: cell-based. In short, it runs like this: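 Mock-infected HeLa cultures in 2% FCS medium received serial five-fold dilutions […] for 3–6 days at 37 °C. MCC was the lowest concentration giving microscopically visible minimal change in cell morphology (rounding, shrinking, lysis).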

For data set [15], the system named is Vero. Description: Cytotoxicity against African green monkey Vero cells assessed as reduction in cell viability measured after 3 to 6 days by MTS assay. The conditions noted are these: chlorocebus sabaeus. Type of data set: cell-based.
A short description of data set [16]: Selectivity index, ratio of CC50 for MDCK cells to EC50 for Influenza B virus B/Ned/537/05 infected in MDCK cells. The following applies: dog, read-out: Ratio CC50/EC50. Type of data set: toxicity, cell-based. In a few lines:
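Selectivity index for influenza B in MDCK was calculated as MTS-based CC50 divided by MTS-based EC50, both measured in parallel in the same assay.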

Data set [17] has as its system Influenza B virus. As to the kind of experiment: Potency index, ratio of ribavirin EC50 to compound EC50 for Influenza B virus B/Ned/537/05 infected in MDCK cells. Type of data set: functional.
Data set [18] in a line: Selectivity index, ratio of MCC for human HeLa cells to EC50 for Respiratory syncytial virus Long infected in human HeLa cells. The following applies: read-out: Selectivity Index. Type of data set: toxicity, cell-based. In a few lines: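 Selectivity index for RSV Long in HeLa was calculated as microscopic MCC divided by CPE-based microscopic EC50 from parallel infected and mock-infected cultures.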

Data set [19] deals with Respiratory syncytial virus. As to the kind of experiment: Potency index, ratio of ribavirin EC50 to compound EC50 for Respiratory syncytial virus Long infected in human HeLa cells. Type of data set: functional.
In data set [20] the test system is Human alphaherpesvirus 1. As to the kind of experiment: Antiviral activity against Herpes simplex virus type 1 infected in human HEL299 cells assessed as inhibition of virus-induced cytopathic effect after 3 to 6 days by MTS assay. Type of data set: functional, organism-based.
Data set [21] concerns Human alphaherpesvirus 2. Description: Antiviral activity against Herpes simplex virus type 2 infected in human HEL299 cells assessed as inhibition of virus-induced cytopathic effect after 3 to 6 days by MTS assay. Type of data set: functional, organism-based.
Data set [22] relates to Vaccinia virus. Description: Antiviral activity against Vaccinia virus infected in human HEL299 cells assessed as inhibition of virus-induced cytopathic effect after 3 to 6 days by MTS assay. Type of data set: functional, organism-based. The conditions noted are these: Orthopoxvirus vaccinia.
For data set [23], the system named is Human adenovirus 2. As to the kind of experiment: Antiviral activity against Human adenovirus type 2 infected in human HEL299 cells assessed as inhibition of virus-induced cytopathic effect after 3 to 6 days by MTS assay. Type of data set: functional, organism-based.
Data set [24] deals with Human immunodeficiency virus. Description: Antiviral activity against HIV. Type of data set: functional, organism-based.
Data set [25] has as its system Human coronavirus 229E. Description: Antiviral activity against Human coronavirus 229E infected in human HEL299 cells assessed as inhibition of virus-induced cytopathic effect after 3 to 6 days by MTS assay. Type of data set: functional, organism-based.
Data set [26] deals with Human respirovirus 3. As to the kind of experiment: Antiviral activity against Parainfluenza virus 3 infected in African green monkey Vero cells assessed as inhibition of virus-induced cytopathic effect after 3 to 6 days by MTS assay. Type of data set: functional, organism-based.
Data set [27] deals with Vesicular stomatitis virus. Description: Antiviral activity against Vesicular stomatitis virus infected in human HEL299 cells assessed as inhibition of virus-induced cytopathic effect after 3 to 6 days by MTS assay. Type of data set: functional, organism-based.
Data set [28] relates to Sindbis virus. Description: Antiviral activity against Sindbis virus infected in African green monkey Vero cells assessed as inhibition of virus-induced cytopathic effect after 3 to 6 days by MTS assay. Type of data set: functional, organism-based.
The test system of data set [29] is Yellow fever virus. Description: Antiviral activity against Yellow fever virus infected in African green monkey Vero cells assessed as inhibition of virus-induced cytopathic effect after 3 to 6 days by MTS assay. Type of data set: functional, organism-based.
The test system of data set [30] is Punta Toro virus. As to the kind of experiment: Antiviral activity against Punta Toro virus infected in African green monkey Vero cells assessed as inhibition of virus-induced cytopathic effect after 3 to 6 days by MTS assay. Type of data set: functional, organism-based.
Data set [31] has as its system Coxsackievirus B4. As to the kind of experiment: Antiviral activity against Coxsackie B4 virus infected in human HeLa cells assessed as inhibition of virus-induced cytopathic effect after 3 to 6 days by MTS assay. Type of data set: functional, organism-based.
For data set [32], the system named is Mammalian orthoreovirus 1. Description: Antiviral activity against Reovirus-1 infected in African green monkey Vero cells assessed as inhibition of virus-induced cytopathic effect after 3 to 6 days by MTS assay. Type of data set: functional, organism-based.
The target of data set [33] is T1, Dihydrofolate reductase (Homo sapiens, UniProt P00374).
T1 sequence (P00374 whole entry): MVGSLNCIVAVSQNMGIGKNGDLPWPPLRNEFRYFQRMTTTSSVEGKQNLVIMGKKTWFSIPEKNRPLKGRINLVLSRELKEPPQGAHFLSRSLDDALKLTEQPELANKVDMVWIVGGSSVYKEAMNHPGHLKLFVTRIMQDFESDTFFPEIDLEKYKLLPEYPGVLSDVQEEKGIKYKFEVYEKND
Description: Binding affinity to human recombinant DHFR using dihydrofolate as substrate after 180 secs by spectrophotometric method. In short, it runs like this: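 Recombinant human DHFR (0.42 μM) in TES buffer with inhibitor, 60 μM DHF, and 120 μM NADPH added last to start the reaction. Absorbance at 340 nm was followed for 180 s. Six concentrations (1–32 μM) were run in duplicate. IC50 came from Dixon plots assuming competitive inhibition. Ki = IC50/(1+[S]/Km), with DHF Km 5 μM.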

With `Cc1cn(-c2ccc(NC(=O)Nc3ccccc3C)cc2)nn1`, the EC50 in data set [1], in data set [2], in data set [3] and in [4] was 970 to 16500 nM each time. The selectivity ratio in data set [5], in data set [6], in data set [7] and in [8] was 162 each time.

Consider `Cc1ccc(C(=O)N2CCC3(CC2)N=C(N)N=C(N)N3c2cccc(Cl)c2)cc1`, for which the results for the EC50 in data set [9], in [10] and in data set [13] were above 100000 nM, 290 nM and 400 nM, respectively. Moreover, the results for the MCC in [11] and in data set [14] were at least 800 nM and at least 100 µM, respectively. Further, the CC50 in data set [12] was determined as 18000 nM. For the same molecule, in data set [15], the Activity entry is listed as “Non-Toxic”. Moreover, the selectivity ratio in data set [16] is 62; in data set [18], 250. Further, the “Ratio EC50” value is reported as 11 in [17] and 15 in data set [19]. The result in data set [20], in data set [21], in data set [22], in data set [23], in data set [24] and in data set [25] was inactive. Moreover, the result in [26], in data set [27], in data set [28], in data set [29], in [30] and in data set [31] was inactive. Moreover, the result in data set [32] was inactive. Moreover, the Ki in data set [33] was 640 nM.

Turning to `NC1=NC2(CCN(C(=O)Nc3ccc(F)cc3)CC2)N(c2cccc(Cl)c2)C(N)=N1`, the figures for the EC50 in [9], in [10] and in [13] were above 100000 nM, 190 nM and 1800 nM, respectively. Moreover, the MCC is at least 160 nM in [11] and at least 100 µM in [14]. Besides, the CC50 in data set [12] amounted to 51000 nM. For the same molecule, in [15], the Activity result is recorded as “Non-Toxic”. In addition, the selectivity ratio in [16] is 268; in data set [18] it was 56. For the same molecule, the “Ratio EC50” value in data set [19] was determined as 3. Further, the outcome in [20], in data set [21], in data set [22], in data set [23], in [24] and in [25] was inactive. Besides, the result in data set [26], in [27], in [28], in data set [29], in [30] and in data set [31] was inactive. Further, the result in data set [32] was inactive. In data set [33], the Ki was determined as 530 nM.
